Laboratory results from article PMC7108400 (Leukemia research, 2019).
Entries after “also recorded” stand apart in the source; their conditions may differ. Like-named read-outs stand apart in the source and are kept apart here.

What was measured:
AML = conditions: panobinostat 30 mg combined with azacitidine; cited from earlier work
[1] = system: newly diagnosed primary or secondary high-risk AML; experiment: Anti-leukemic efficacy; type: in vivo, human; conditions: for ORR: 20-mg dose level
[2] = system: AML progressed on standard therapy / advanced hematologic malignancies; conditions: single agent, cited from earlier work
[3] = system: first relapse or primary refractory AML; conditions: cited from earlier work
[4] = Panobinostat plasma pharmacokinetics, cycle 1 day 8, non-compartmental; type: in vivo, human; conditions: for CL/F / AUC / AUC(0-t) / Vd/F: geometric mean (%CV); for Cmax / AUC / AUC(0-t) / half-life / Tmax / Vd/F: human, plasma, oral; for AUC: AUC0inf; for half-life: T1/2, Median (range); for Tmax: Median (range); for Vd/F: Vz/F
Summary of the method: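 Adults <65 y with newly diagnosed high-risk AML received oral HDAC-inhibitor test compound thrice weekly from day 8, after idarubicin 12 mg/m²/d IV (days 1–3) and ara-C 100 mg/m²/d continuous IV (days 1–7). On cycle 1 day 8, 3 mL blood was drawn pre-dose and at 0.5–28 h. Plasma parameters were derived non-compartmentally; geometric mean (%CV) excluded zero concentrations, and Tmax is median (range).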

newly diagnosed AML = conditions: cited from earlier work
[5] = system: AML cell lines and primary AML cells from patients; conditions: combination with doxorubicin; cited from earlier work
[6] = Dose-limiting toxicities and MTD/RP2D determination; type: in vivo
BRCA1, CHK1, and RAD51 = conditions: AML cell lines; cited from earlier work
[7] = PAN 20 mg (expansion phase), N=12
[8] = 20 mg, PAN 20 mg (expansion phase), N=10
[9] = elderly patients (> 65 years), with idarubicin and ara-C

SMILES: Cc1[nH]c2ccccc2c1CCNCc1ccc(/C=C/C(=O)NO)cc1 [panobinostat]
- Grade ≥ 3 AEs (AML): 97%
- Response rate ([1]; 15-mg dose group): 81.8%
- CRi ([1]; 15-mg dose group (3 patients)): 27.3%
- CR ([1]; 15-mg dose group (6 patients)): 54.5%
- ORR ([1]; escalation phase (9 patients)): 60%
- ORR ([1]; expansion phase (6 patients)): 50%
- Complete remission (CR) ([1]; All patients, N=46): 20 (43.5) n (%)
- Complete remission with incomplete blood count recovery (CRi) ([1]; All patients, N=46): 8 (17.4) n (%)
- Partial remission (PR) ([1]; All patients, N=46): 2 (4.3) n (%)
- Response rate (CR or CRi) ([1]; All patients, N=46): 28 (60.9) n (%)
- Treatment failure ([1]; All patients, N=46): 13 (28.3) n (%)
- Complete remission (CR) ([1]; PAN 15 mg, N=11): 6 (54.5) n (%)
- Complete remission with incomplete blood count recovery (CRi) ([1]; PAN 15 mg, N=11): 3 (27.3) n (%)
- Partial remission (PR) ([1]; PAN 15 mg, N=11): 0 (0.0) n (%)
- Response rate (CR or CRi) ([1]; PAN 15 mg, N=11): 9 (81.8) n (%)
- Treatment failure ([1]; PAN 15 mg, N=11): 1 (9.1) n (%)
- Complete remission (CR) [1, 7]: 5 (41.7) n (%)
- Complete remission with incomplete blood count recovery (CRi) [1, 7]: 1 (8.3) n (%)
- Partial remission (PR) [1, 7]: 1 (8.3) n (%)
- Response rate (CR or CRi) [1, 7]: 6 (50.0) n (%)
- Treatment failure [1, 7]: 3 (25.0) n (%)
- Complete remission (CR) ([1]; PAN 20 mg, N=15): 7 (46.7) n (%)
- Complete remission with incomplete blood count recovery (CRi) ([1]; PAN 20 mg, N=15): 2 (13.3) n (%)
- Partial remission (PR) ([1]; PAN 20 mg, N=15): 0 (0.0) n (%)
- Response rate (CR or CRi) ([1]; PAN 20 mg, N=15): 9 (60.0) n (%)
- Treatment failure ([1]; PAN 20 mg, N=15): 6 (40.0) n (%)
- Complete remission (CR) ([1]; PAN 25 mg, N=8): 2 (25.0) n (%)
- Complete remission with incomplete blood count recovery (CRi) ([1]; PAN 25 mg, N=8): 2 (25.0) n (%)
- Partial remission (PR) ([1]; PAN 25 mg, N=8): 1 (12.5) n (%)
- Response rate (CR or CRi) ([1]; PAN 25 mg, N=8): 4 (50.0) n (%)
- Treatment failure ([1]; PAN 25 mg, N=8): 3 (37.5) n (%)
- Re-induction rate (second induction cycle) ([1]; Ten of 46 patients): 22%
- Overall response rate (ORR) (CR or CRi) ([1]; all 46 patients): 60.9%
- CR with incomplete count recovery (CRi) ([1]; all 46 patients (8 patients)): 17.4%
- Complete remission (CR) ([1]; all 46 patients (20 patients)): 43.5%
- Event-free survival at 1-year ([1]; all patients): 78.3%
- Treatment discontinuation due to disease progression ([1]; all patients (11 patients)): 23.9%
- Median overall survival ([1]; current study): not reached
- Median duration of response ([1]; inadequate number of events at last censoring): not estimable
- Complete remission (CR) ([2]; of 86 patients, 60-mg dose): 2 patients
- MTD of panobinostat alone [2]: 60 mg
- DLTs ([3]; first 2 cohorts, 20 mg and 30 mg thrice weekly): no DLTs occurred
- CR/CRi rate ([3]; plus ara-C and mitoxantrone): 46%
- RP2D of panobinostat ([3]; with mitoxantrone and ara-C as salvage therapy): 50 mg
- CL/F ([4]; PAN 15 mg, N=10): 295 (54.7) L/h
- CL/F ([4]; PAN 20 mg (expansion phase), N=10): 193 (32.3) L/h
- CL/F ([4]; PAN 20 mg, N=11): 269 (68.2) L/h
- Tmax, Median (range) ([4]; PAN 25 mg, N=8): 2.02 [1.25–4.90] h
- CL/F ([4]; PAN 25 mg, N=8): 294 (44.3) L/h
- Cmax ([4]; 15 mg): 0.00603 µg/mL
- AUC ([4]; 15 mg, PAN 15 mg, N=10): 0.0508 µg·h/mL
- AUC(0-t) ([4]; 15 mg, AUC0–24, PAN 15 mg, N=10): 0.0425 µg·h/mL
- half-life ([4]; 15 mg, PAN 15 mg, N=10): 8.74 h
- Tmax ([4]; 15 mg, PAN 15 mg, N=10): 3 h
- Vd/F ([4]; 15 mg, PAN 15 mg, N=10): 3920 L
- Cmax ([4]; 20 mg): 0.015 µg/mL
- AUC [4, 8]: 0.103 µg·h/mL
- AUC ([4]; 20 mg, PAN 20 mg, N=11): 0.0743 µg·h/mL
- AUC(0-t) ([4]; 20 mg, AUC0–24, PAN 20 mg (expansion phase), N=10): 0.0927 µg·h/mL
- AUC(0-t) ([4]; 20 mg, AUC0–24, PAN 20 mg, N=11): 0.0626 µg·h/mL
- half-life [4, 8]: 7.94 h
- half-life ([4]; 20 mg, PAN 20 mg, N=11): 9.7 h
- Tmax [4, 8]: 1.98 h
- Tmax ([4]; 20 mg, PAN 20 mg, N=11): 1.05 h
- Vd/F [4, 8]: 1810 L
- Vd/F ([4]; 20 mg, PAN 20 mg, N=11): 3790 L
- Cmax ([4]; 25 mg): 0.0112 µg/mL
- AUC ([4]; 25 mg, PAN 25 mg, N=8): 0.085 µg·h/mL
- AUC(0-t) ([4]; 25 mg, AUC0–24, PAN 25 mg, N=8): 0.0746 µg·h/mL
- half-life ([4]; 25 mg, PAN 25 mg, N=8): 7.81 h
- Vd/F ([4]; 25 mg, PAN 25 mg, N=8): 3360 L
- CR rate (newly diagnosed AML; [9]): 64%
- Median time to relapse (newly diagnosed AML; [9]): 17.0 months
- MTD of panobinostat (newly diagnosed AML; with 8 mg/m^2 idarubicin (day 1–3) and 100 mg/m^2 ara-C (day 1–7), elderly): 10 mg
- Cell death (caspase-dependent apoptosis) [5]: induces cell death
- Patients who experienced DLTs during induction ([6]; human, in vivo): 7 patients
- Recommended phase 2 dose (RP2D) of panobinostat ([6]; human, in vivo): 20 mg
- MTD ([6]; patients 18–65 years, staggered schedule with idarubicin and ara-C): not reached
- SAE: sepsis (1 in 25 mg and 1 in 20 mg expansion groups): 2 patients
- Discontinuation, primary reason death (All patients, n=46): 5 (10.9) n (%)
- Discontinuation, primary reason death (PAN 15 mg, n=11): 1 (9.1) n (%)
- Discontinuation, primary reason death (PAN 20 mg (dose expansion), n=12): 3 (25) n (%)
- SAE: infections (all dose groups): 5 patients
- On-treatment deaths during the induction phase (all in the 20 mg expansion dose group): 6.5%
- Deaths during the study period or within 28 days after the end of treatment (all patients): 6 deaths
- Deaths in the induction phase (all patients): 3 deaths
- Deaths overall (induction and consolidation) (all patients): 5 deaths
- Abdominal pain, Any grade (human, in vivo): 3 (6.5) n (%)
- Abdominal pain, Grade 3 or 4 (human, in vivo): 0 (0.0) n (%)
- All-grade cardiac events (human, in vivo): 6.5%
- Alopecia, Any grade (human, in vivo): 3 (6.5) n (%)
- Alopecia, Grade 3 or 4 (human, in vivo): 0 (0.0) n (%)
- Anemia, Any grade (human, in vivo): 17 (37.0) n (%)
- Anemia, Grade 3 or 4 (human, in vivo): 15 (32.6) n (%)
- Anemia, all-grade (human, in vivo): 37%
- Decreased appetite, Any grade (human, in vivo): 10 (21.7) n (%)
- Decreased appetite, Grade 3 or 4 (human, in vivo): 1 (2.2) n (%)
- Decreased appetite, all-grade (human, in vivo): 21.7%
- Diarrhea, Any grade (human, in vivo): 25 (54.3) n (%)
- Diarrhea, Grade 3 or 4 (human, in vivo): 3 (6.5) n (%)
- Discontinuation, primary reason adverse events (human, in vivo): 8 (17.4) n (%)
- Discontinued due to AEs (human, in vivo): 15.8%
- Dyspepsia, Any grade (human, in vivo): 2 (4.3) n (%)
- Dyspepsia, Grade 3 or 4 (human, in vivo): 0 (0.0) n (%)
- Fatigue, Any grade (human, in vivo): 8 (17.4) n (%)
- Fatigue, Grade 3 or 4 (human, in vivo): 1 (2.2) n (%)
- Fatigue, all-grade (human, in vivo): 17.4%
- Febrile neutropenia, Any grade (human, in vivo): 17 (37.0) n (%)
- Febrile neutropenia, Grade 3 or 4 (human, in vivo): 16 (34.8) n (%)
- Febrile neutropenia, all-grade (human, in vivo): 37%
- Grade 3 or 4 AEs suspected to be treatment-related (human, in vivo): 73.9%
- Hypokalemia, Any grade (human, in vivo): 7 (15.2) n (%)
- Hypokalemia, Grade 3 or 4 (human, in vivo): 3 (6.5) n (%)
- Left ventricular dysfunction, Any grade (human, in vivo): 3 (6.5) n (%)
- Left ventricular dysfunction, Grade 3 or 4 (human, in vivo): 2 (4.3) n (%)
- Leukopenia, Any grade (human, in vivo): 2 (4.3) n (%)
- Leukopenia, Grade 3 or 4 (human, in vivo): 2 (4.3) n (%)
- Leukopenia, all-grade (human, in vivo): 4.3%
- Nausea, Any grade (human, in vivo): 18 (39.1) n (%)
- Nausea, Grade 3 or 4 (human, in vivo): 0 (0.0) n (%)
- Neutropenia, Any grade (human, in vivo): 9 (19.6) n (%)
- Neutropenia, Grade 3 or 4 (human, in vivo): 9 (19.6) n (%)
- Neutropenia, all-grade (human, in vivo): 19.6%
- Patients with AEs (human, in vivo): 84.8%
- Pyrexia, Any grade (human, in vivo): 6 (13.0) n (%)
- Pyrexia, Grade 3 or 4 (human, in vivo): 0 (0.0) n (%)
- SAE: cardiac disorders (human, in vivo): 5 patients
- SAE: grade ≥ 3 febrile neutropenia (human, in vivo): 10 patients
- Stomatitis, Any grade (human, in vivo): 9 (19.6) n (%)
- Stomatitis, Grade 3 or 4 (human, in vivo): 0 (0.0) n (%)
- Stomatitis, all-grade (human, in vivo): 19.6%
- Thrombocytopenia, Any grade (human, in vivo): 21 (45.7) n (%)
- Thrombocytopenia, Grade 3 or 4 (human, in vivo): 21 (45.7) n (%)
- Thrombocytopenia, all-grade (human, in vivo): 45.7%
- Treatment discontinuation due to AEs (human, in vivo): 17.4%
- Vomiting, Any grade (human, in vivo): 10 (21.7) n (%)
- Vomiting, Grade 3 or 4 (human, in vivo): 0 (0.0) n (%)
- Vomiting, all-grade (human, in vivo): 21.7%
- Expression of BRCA1, CHK1, and RAD51 (BRCA1, CHK1, and RAD51): decreases the levels of key proteins BRCA1, CHK1, and RAD51; also recorded: reduce the expression of BRCA1, CHK1, and RAD51
